According to article PMC7263024 (General and comparative endocrinology, 2019):
Entries after “also recorded” stand apart in the source; their conditions may differ.

Key:
gMc4r/gMrap2 = experiment: cAMP-reporter gene assay, gMc4r co-expressed with gMrap2; assay type: cell-based, spotted gar (Lepisosteus oculatus); conditions: Fig. 5B; vs gMc4r alone; p < 0.001 (both ligands); T-test
gMc3r/gMrap1 = experiment: cAMP-reporter gene assay, gMc3r co-expressed with gMrap1; assay type: cell-based, spotted gar (Lepisosteus oculatus); conditions: Fig. 4A, vs gMc3r alone; for effect of gMrap1 co-expression on ligand sensitivity: p = 0.49 (hACTH(1–24)), p = 0.98 (NDP-MSH)
Summary of the method: (§1)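 CHO cells (F12K, 10% FBS, 37 °C, 5% CO2) nucleofected with 2 μg each of gar receptor cDNA, with or without gar Mrap1 or Mrap2, plus CRE-luciferase. After 48 h, stimulated 4 h at 37 °C in serum-free medium with hACTH(1–24) 10−13–10−6 M or NDP-MSH 10−12–10−6 M. Luminescence read after a 5 min luciferase reagent step. Medium-only background subtracted. EC50 from Michaelis-Menten fits; triplicates.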

gMc4r = experiment: cAMP-reporter gene assay, gMc4r expressed alone; assay type: cell-based, spotted gar (Lepisosteus oculatus); conditions: p = 0.11
Summary of the method: as §1

gMc2r = experiment: cAMP-reporter gene assay, gMc2r expressed alone; assay type: cell-based, spotted gar (Lepisosteus oculatus); conditions: Fig. 2A; CHO cells, CRE-Luciferase, 4 h at 37 °C, 10^−13M to 10^−6M; n = 3
Summary of the method: as §1

gMc2r/gMrap1 = experiment: cAMP-reporter gene assay, gMc2r co-expressed with gMrap1; assay type: cell-based, spotted gar (Lepisosteus oculatus)
Summary of the method: as §1

gMc5r/gMrap2 = experiment: cAMP-reporter gene assay, gMc5r co-expressed with gMrap2; assay type: cell-based, spotted gar (Lepisosteus oculatus); conditions: Fig. 6A, 6B, vs gMc5r alone; for effect of gMrap2 co-expression on Vmax: hACTH(1–24) p = 0.001, NDP-MSH p = 0.007, T-test; for effect of gMrap2 co-expression on ligand sensitivity: hACTH(1–24) p = 0.5
Summary of the method: as §1

gMc1r/gMrap2 = experiment: cAMP-reporter gene assay, gMc1r co-expressed with gMrap2; assay type: cell-based, spotted gar (Lepisosteus oculatus); conditions: Fig. 3B, vs gMc1r alone; for effect of gMrap2 co-expression on Vmax value: hACTH(1–24) P = 0.43, NDP-MSH p = 0.42, T-test; for effect of gMrap2 co-expression on ligand sensitivity: p = 0.12 (hACTH(1–24)), p = 0.28 (NDP-MSH)
Summary of the method: as §1

gMc5r/gMrap1 = experiment: cAMP-reporter gene assay, gMc5r co-expressed with gMrap1; assay type: cell-based, spotted gar (Lepisosteus oculatus); conditions: Fig. 6A, 6B, vs gMc5r alone; for effect of gMrap1 co-expression on Vmax: hACTH(1–24) p = 0.44, NDP-MSH p = 0.01, T-test; for effect of gMrap1 co-expression on ligand sensitivity: hACTH(1–24) p = 0.5, NDP-MSH p = 0.64
Summary of the method: as §1

gMc3r/gMrap2 = experiment: cAMP-reporter gene assay, gMc3r co-expressed with gMrap2; assay type: cell-based, spotted gar (Lepisosteus oculatus); conditions: Fig. 4B, vs gMc3r alone; for effect of gMrap2 co-expression on Vmax value: hACTH(1–24) p – 0.99, NDP-MSH p > 0.001 (so in the source), T-test; for effect of gMrap2 co-expression on ligand sensitivity: p = 0.98 (both ligands)
gMc4r/gMrap1 = experiment: cAMP-reporter gene assay, gMc4r co-expressed with gMrap1; assay type: cell-based, spotted gar (Lepisosteus oculatus); conditions: Fig. 5A, vs gMc4r alone; for effect of gMrap1 co-expression on ligand sensitivity: p = 0.49 (hACTH(1–24)), p = 0.98 (NDP-MSH)
Summary of the method: as §1

gMc1r/gMrap1 = experiment: cAMP-reporter gene assay, gMc1r co-expressed with gMrap1; assay type: cell-based, spotted gar (Lepisosteus oculatus); conditions: Fig. 3A, vs gMc1r alone; for effect of gMrap1 co-expression on Vmax value: hACTH(1–24) p < 0.001, NDP-MSH p = 0.02, T-test; for effect of gMrap1 co-expression on ligand sensitivity: p = 0.90 (hACTH(1–24)), p = 0.92 (NDP-MSH)
Summary of the method: as §1

gMc2r/gMrap2 = experiment: cAMP-reporter gene assay, gMc2r co-expressed with gMrap2; assay type: cell-based, spotted gar (Lepisosteus oculatus); conditions: Fig. 2A, CHO cells, CRE-Luciferase, 4 h at 37 °C, 10^−13M to 10^−6M, n = 3
Summary of the method: as §1

[1] = system: Gallus gallus (chicken; c) Mc5r with cMrap1; conditions: ref Thomas et al., 2018; cited from earlier work
hMc2r/mMrap1 = conditions: ref Liang et al., 2011; cited from earlier work
gMc1r = experiment: cAMP-reporter gene assay, gMc1r expressed alone; assay type: cell-based, spotted gar (Lepisosteus oculatus); conditions: comparison of EC50 values, p < 0.001
gMc3r = experiment: cAMP-reporter gene assay, gMc3r expressed alone; assay type: cell-based, spotted gar (Lepisosteus oculatus); conditions: p = 0.03
mouse Mc4r = conditions: activation by NDP-MSH; ref Asai et al., 2013; cited from earlier work
gMc5r = experiment: cAMP-reporter gene assay, gMc5r expressed alone; assay type: cell-based, spotted gar (Lepisosteus oculatus); conditions: p = 0.07, T-test
zebrafish Mc4r = conditions: 2013, cited from earlier work
hMc2r = conditions: ref Metherell et al., 2005; Sebag and Hinkle, 2007; cited from earlier work
Mc2r and Mc5r orthologs = conditions: ref Thomas et al., 2018, Dores et al., Barney et al., 2019; cited from earlier work

Substance	effect of gMrap2 co-expression on Vmax (gMc4r/gMrap2)	effect of gMrap1 co-expression on Vmax value (gMc3r/gMrap1)	effect of gMrap1 co-expression on ligand sensitivity (gMc3r/gMrap1)	efficacy of hACTH(1–24) compared with NDP-MSH (gMc4r)	effect of gMrap2 co-expression on Vmax (gMc5r/gMrap2)	effect of gMrap2 co-expression on ligand sensitivity (gMc5r/gMrap2)	effect of gMrap2 co-expression on Vmax value (gMc1r/gMrap2)	effect of gMrap2 co-expression on ligand sensitivity (gMc1r/gMrap2)	effect of gMrap1 co-expression on Vmax (gMc5r/gMrap1)	effect of gMrap1 co-expression on ligand sensitivity (gMc5r/gMrap1)	effect of gMrap2 co-expression on Vmax value (gMc3r/gMrap2)	effect of gMrap2 co-expression on ligand sensitivity (gMc3r/gMrap2)	effect of gMrap1 co-expression on Vmax value (gMc4r/gMrap1)	effect of gMrap1 co-expression on ligand sensitivity (gMc4r/gMrap1)	effect of gMrap1 co-expression on Vmax value (gMc1r/gMrap1)	effect of gMrap1 co-expression on ligand sensitivity (gMc1r/gMrap1)	also measured
hACTH(1–24): Human (h) ACTH(1–24), purchased from Sigma-Aldrich; 96% primary sequence identity with gACTH(1–24)	statistically higher than the Vmax for the dose response curve when gMc4r was expressed alone; also recorded: the amplitude of stimulation (Vmax) also increased for both ligands	no effect on the Vmax value	had no effect on sensitivity to stimulation	can be activated with equal efficacy	increase in the Vmax value	did not affect sensitivity; also recorded: no effect, either positive or negative, on the sensitivity of the receptor	no effect on the Vmax value	no effect, in either a positive or negative manner, on the sensitivity of gMc1r	no change in the Vmax value	had no effect on sensitivity to stimulation; also recorded: negligible shift in sensitivity; also recorded: no effect, either positive or negative, on the sensitivity of the receptor	no effect on the Vmax value	no effect either positive or negative on the sensitivity of gMc3r	no effect on the Vmax value	had no effect on sensitivity to stimulation; also recorded: no statistical effect on the sensitivity of gMc4r	decrease in the Vmax value	had no effect on sensitivity to stimulation	effect of gMrap1 co-expression on ligand sensitivity (gMc3r/gMrap1; listed as hACTH (1–24)): no effect either positive or negative on sensitivity; activation of gMc2r expressed alone by hACTH(1–24) (gMc2r): activation of gMc2r did not occur when the receptor was expressed alone; also recorded: did not result in activation of the receptor; also recorded: no activation when expressed alone; activation of gMc2r co-expressed with gMrap1 by hACTH(1–24) (gMc2r/gMrap1; Fig. 2A, CHO cells, CRE-Luciferase, 4 h at 37 °C, n = 3): obligatory requirement for co-expression with gMrap1 in order for the receptor to be activated by hACTH(1–24); also recorded: activation of the receptor was recovered; concentration at which activation reached saturation (gMc2r/gMrap1; Fig. 2B, CHO cells, 4 h at 37 °C): 10^−9 M; activation of gMc2r co-expressed with gMrap2 (gMc2r/gMrap2): activation did not occur; also recorded: gMrap2 did not facilitate activation of gMc2r; activation of gMc2r co-expressed with gMrap2 (gMc2r/gMrap2; listed as hACTH (1–24)): there was no activation; effect of cMrap1 co-expression on sensitivity to stimulation [1]: significantly increased the sensitivity
Nle^4, D-Phe^7-α-MSH [NDP-MSH]	statistically higher than the Vmax for the dose response curve when gMc4r was expressed alone; also recorded: comparable in magnitude to the Vmax value for the gMc4r/gMrap2 cells stimulated hACTH(1–24); also recorded: the amplitude of stimulation (Vmax) also increased for both ligands	no effect on the Vmax value	had no effect on sensitivity to stimulation	can be activated with equal efficacy	increase in Vmax	did not increase sensitivity; also recorded: no effect, either positive or negative, on the sensitivity of the receptor	no effect on the Vmax value	no effect, in either a positive or negative manner, on the sensitivity of gMc1r	increase in Vmax	had no effect on sensitivity to stimulation; also recorded: no effect, either positive or negative, on the sensitivity of the receptor	decrease in the Vmax value	no effect either positive or negative on the sensitivity of gMc3r	no effect on the Vmax value	had no effect on sensitivity to stimulation; also recorded: no statistical effect on the sensitivity of gMc4r	decrease in the Vmax value	had no effect on sensitivity to stimulation; also recorded: no effect on the sensitivity of gMc1r	response to NDP-MSH (hMc2r/mMrap1): did not evoke a response; sensitivity to NDP-MSH compared with hACTH(1–24) (gMc1r): much more sensitive to stimulation by NDP-MSH than to stimulation by hACTH(1–24); activation of gMc2r/gMrap1 by NDP-MSH (gMc2r/gMrap1; Fig. 2B, CHO cells, 4 h at 37 °C, 10^−12M to 10^−6M, n = 3): low level of activation (only at 10^−7M and 10^−6M); also recorded: activation was observed, but only at concentrations of 10^−7 M and 10^−6M; also recorded: weak activation only at 10 ^7M and 10^−6M; also recorded: could be activated to a limited degree by NDP-MSH at concentrations of 10^−7M and 10^−6M; degree of stimulation relative to stimulation at saturation by hACTH(1–24) (gMc2r/gMrap1; NDP-MSH at 10^−6 M vs 10^−9M hACTH(1–24), Fig. 2B): roughly 40%; sensitivity to NDP-MSH compared with hACTH(1–24) (gMc3r): higher sensitivity for stimulation by NDP-MSH than by stimulation with hACTH(1–24); effect of Mrap2 co-expression on ligand sensitivity (mouse Mc4r): enhances ligand sensitivity of the receptor to activation by NDP-MSH; EC50 of NDP-MSH compared with hACTH (1–24) (gMc5r): not statistically different from stimulation with hACTH (1–24); effect of Mrap2 co-expression on ligand sensitivity (zebrafish Mc4r; activation by NDP-MSH, ref Sebag et al.): enhances ligand sensitivity of the receptor to activation by NDP-MSH
ACTH	–	–	–	–	–	–	–	–	–	–	–	–	–	–	–	–	stimulation of hMc2r/Mrap1 by ACTH (hMc2r): in the correct configuration to be stimulated by ACTH; effect of Mrap1 co-expression on sensitivity to stimulation by ACTH (Mc2r and Mc5r orthologs): enhanced sensitivity to stimulation by ACTH; effect of Mrap2 co-expression on sensitivity for activation by ACTH (zebrafish Mc4r; ref Josep Agulleiro et al.): sensitivity for activation by ACTH increases as well
